Experiments:
Type in all cases: functional
[1] = system: Cryptococcus neoformans; experiment: Antifungal activity against flucytosine-resistant Cryptococcus neoformans 98.1121 by checkerboard method in presence of amphotericin B
[2] = system: Cryptococcus neoformans; experiment: Antifungal activity against flucytosine-resistant Cryptococcus neoformans 98.0176 by checkerboard method in presence of amphotericin B
[3] = system: Cryptococcus neoformans; experiment: Antifungal activity against flucytosine-resistant Cryptococcus neoformans 280 by checkerboard method in presence of amphotericin B
[4] = system: Cryptococcus neoformans; experiment: Antifungal activity against flucytosine-resistant Cryptococcus neoformans 98.0673 by checkerboard method
[5] = system: Cryptococcus neoformans; experiment: Antifungal activity against flucytosine-resistant Cryptococcus neoformans 98.0673 by Etest method in presence of amphotericin B
[6] = system: Cryptococcus neoformans; experiment: Antifungal activity against flucytosine-resistant Cryptococcus neoformans 285 by Etest method in presence of amphotericin B
[7] = system: Cryptococcus neoformans; experiment: Antifungal activity against flucytosine-resistant Cryptococcus neoformans 98.0176 by Etest method in presence of amphotericin B
[8] = system: Cryptococcus neoformans; experiment: Antifungal activity against flucytosine-resistant Cryptococcus neoformans 98.1121 by Etest method in presence of amphotericin B
[9] = system: Cryptococcus neoformans; experiment: Antifungal activity against flucytosine-resistant Cryptococcus neoformans 98.0176 at 64 ug/ml after 72 hrs by time-kill method
Summary of the method: (§1)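 Time-kill assay run as in the authors' earlier method. […] Read-out was log10 CFU/ml after 72 h incubation, compared with a drug-free control.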

[10] = system: Cryptococcus neoformans; experiment: Antifungal activity against flucytosine-resistant Cryptococcus neoformans 550 by checkerboard method in presence of amphotericin B
[11] = system: Cryptococcus neoformans; experiment: Antifungal activity against flucytosine-resistant Cryptococcus neoformans 550 by checkerboard method
[12] = system: Cryptococcus neoformans; experiment: Antifungal activity against flucytosine-resistant Cryptococcus neoformans 276 by Etest method in presence of amphotericin B
[13] = system: Cryptococcus neoformans; experiment: Antifungal activity against flucytosine-resistant Cryptococcus neoformans 18476 by Etest method in presence of amphotericin B
[14] = system: Cryptococcus neoformans; experiment: Antifungal activity against flucytosine-resistant Cryptococcus neoformans 533 at 64 ug/ml after 72 hrs by time-kill method; summary of the method: as §1
[15] = system: Cryptococcus neoformans; experiment: Antifungal activity against flucytosine-resistant Cryptococcus neoformans 285 by checkerboard method
[16] = system: Cryptococcus neoformans; experiment: Antifungal activity against flucytosine-resistant Cryptococcus neoformans 99.1026 by checkerboard method
[17] = system: Cryptococcus neoformans; experiment: Antifungal activity against flucytosine-resistant Cryptococcus neoformans 276 at 64 ug/ml after 72 hrs by time-kill method; summary of the method: as §1
[18] = system: Cryptococcus neoformans; experiment: Antifungal activity against flucytosine-resistant Cryptococcus neoformans 550 at 64 ug/ml after 72 hrs by time-kill method; summary of the method: as §1
[19] = system: Cryptococcus neoformans; experiment: Antifungal activity against flucytosine-resistant Cryptococcus neoformans 280 by Etest method in presence of amphotericin B
[20] = system: Cryptococcus neoformans; experiment: Antifungal activity against flucytosine-resistant Cryptococcus neoformans 99.1026 by Etest method in presence of amphotericin B
[21] = system: Cryptococcus neoformans; experiment: Antifungal activity against flucytosine-resistant Cryptococcus neoformans 276 by checkerboard method
[22] = system: Cryptococcus neoformans; experiment: Antifungal activity against flucytosine-resistant Cryptococcus neoformans 18476 at 64 ug/ml after 72 hrs by time-kill method; summary of the method: as §1
[23] = system: Cryptococcus neoformans; experiment: Antifungal activity against flucytosine-resistant Cryptococcus neoformans 533 by checkerboard method in presence of amphotericin B
[24] = system: Cryptococcus neoformans; experiment: Antifungal activity against flucytosine-resistant Cryptococcus neoformans 280 at 64 ug/ml after 72 hrs by time-kill method; summary of the method: as §1
[25] = system: Cryptococcus neoformans; experiment: Antifungal activity against flucytosine-resistant Cryptococcus neoformans 18476 by checkerboard method in presence of amphotericin B
[26] = system: Cryptococcus neoformans; experiment: Antifungal activity against flucytosine-resistant Cryptococcus neoformans 276 by checkerboard method in presence of amphotericin B
[27] = system: Cryptococcus neoformans; experiment: Antifungal activity against flucytosine-resistant Cryptococcus neoformans 98.0176 by checkerboard method
[28] = system: Cryptococcus neoformans; experiment: Antifungal activity against flucytosine-resistant Cryptococcus neoformans 98.1121 at 64 ug/ml after 72 hrs by time-kill method
Summary of the method: (§2)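 Time-kill assay on flucytosine-resistant isolates. […] Viable counts were taken as log10 CFU per ml after 72 h of incubation.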

[29] = system: Cryptococcus neoformans; experiment: Antifungal activity against flucytosine-resistant Cryptococcus neoformans 533 by Etest method in presence of amphotericin B
[30] = system: Cryptococcus neoformans; experiment: Antifungal activity against flucytosine-resistant Cryptococcus neoformans 18476 by checkerboard method
[31] = system: Cryptococcus neoformans; experiment: Antifungal activity against flucytosine-resistant Cryptococcus neoformans 533 by checkerboard method
[32] = system: Cryptococcus neoformans; experiment: Antifungal activity against flucytosine-resistant Cryptococcus neoformans 285 by checkerboard method in presence of amphotericin B
[33] = system: Cryptococcus neoformans; experiment: Antifungal activity against flucytosine-resistant Cryptococcus neoformans 99.1026 by checkerboard method in presence of amphotericin B
[34] = system: Cryptococcus neoformans; experiment: Antifungal activity against flucytosine-resistant Cryptococcus neoformans 98.0673 at 64 ug/ml after 72 hrs by time-kill method; summary of the method: as §1
[35] = system: Cryptococcus neoformans; experiment: Antifungal activity against flucytosine-resistant Cryptococcus neoformans 550 by Etest method in presence of amphotericin B
[36] = system: Cryptococcus neoformans; experiment: Antifungal activity against flucytosine-resistant Cryptococcus neoformans 280 by checkerboard method
[37] = system: Cryptococcus neoformans; experiment: Antifungal activity against flucytosine-resistant Cryptococcus neoformans 99.1026 at 64 ug/ml after 72 hrs by time-kill method; summary of the method: as §2
[38] = system: Cryptococcus neoformans; experiment: Antifungal activity against flucytosine-resistant Cryptococcus neoformans 98.0673 by checkerboard method in presence of amphotericin B
[39] = system: Cryptococcus neoformans; experiment: Antifungal activity against flucytosine-resistant Cryptococcus neoformans 98.1121 by checkerboard method

Nc1nc(=O)[nH]cc1F [FLUCYTOSINE]
MIC [1]: 0.25 µg/mL | MIC [2]: 0.5 µg/mL | MIC [3]: 0.5 µg/mL | MIC [4]: 64 µg/mL | MIC [5]: > 32 µg/mL | MIC [6]: > 32 µg/mL | MIC [7]: > 32 µg/mL | MIC [8]: > 32 µg/mL | log10CFU/ml [9]: 7.4 | MIC [10]: 0.5 µg/mL | MIC [11]: 128 µg/mL | MIC [12]: > 32 µg/mL | MIC [13]: > 32 µg/mL | log10CFU/ml [14]: 7.5 | MIC [15]: 32 µg/mL | MIC [16]: 32 µg/mL | log10CFU/ml [17]: 7.3 | log10CFU/ml [18]: 7.2 | MIC [19]: > 32 µg/mL | MIC [20]: > 32 µg/mL | MIC [21]: 256 µg/mL | log10CFU/ml [22]: 7.5 | MIC [23]: 0.5 µg/mL | log10CFU/ml [24]: 7.4 | MIC [25]: 1 µg/mL | MIC [26]: 4 µg/mL | MIC [27]: 64 µg/mL | log10CFU/ml [28]: 7.5 | MIC [29]: > 32 µg/mL | MIC [30]: 256 µg/mL | MIC [31]: 256 µg/mL | MIC [32]: 0.25 µg/mL | MIC [33]: 1 µg/mL | log10CFU/ml [34]: 7.4 | MIC [35]: > 32 µg/mL | MIC [36]: 256 µg/mL | log10CFU/ml [37]: 7.1 | MIC [38]: 16 µg/mL | MIC [39]: 256 µg/mL

O=c1[nH]cc(F)c(=O)[nH]1 [FLUOROURACIL]
MIC [4]: 16 µg/mL | MIC [11]: 0.5 µg/mL | MIC [15]: 4 µg/mL | MIC [16]: 8 µg/mL | MIC [21]: 256 µg/mL | MIC [27]: 0.008 µg/mL | MIC [30]: 0.25 µg/mL | MIC [31]: 256 µg/mL | MIC [36]: 256 µg/mL | MIC [39]: 256 µg/mL

From ChEMBL document CHEMBL1142133 (2007)
